One may read the T/C as the result in the treated group divided by that in the control group, in per cent.

Series [1] has as its system L1210. Kind of series: Antitumor activity against mouse L1210 cells allografted in mouse assessed as increase in host survival time at 125 mg/kg administered qd for 6 days relative to control. The series is classed as functional. The method in brief:
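L1210 mouse leukemia in mice, dosed daily (qd) over a 1 to 125 mg/kg range. Read-out was survival time of treated versus control mice, given as % T/C. Procedure follows previously described methods.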

Series [2] concerns Mus musculus. Kind of series: Toxicity in mouse L1210 cells allografted mouse up to 500 mg/kg administered qd for 5 days. The series is classed as organism-based. The arrangement: dose 500 mg/kg. The following applies: in vivo, 120 h.
Series [3] deals with Mus musculus. Kind of series: Antitumor activity against mouse S180J cells allografted in CD-1 mouse assessed as tumor regression at 30 mg/kg, ip administered six times in consecutive days starting a day after tumor cell inoculation measured 42 days after start of drug treatment. The series is classed as functional, organism-based. More on the design: dose 30 mg/kg. In short, it runs like this:
(§1)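 Female CD-1 mice, in groups of six, were inoculated with 7.5 × 10^5 tumor cells. Starting the day after inoculation, the agent was given ip as a carboxymethylcellulose suspension in saline, once daily for six consecutive days, at different dosages.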

Series [4] deals with Mus musculus. Kind of series: Antitumor activity against mouse S180J cells allografted in CD-1 mouse assessed as tumor regression at 100 mg/kg, ip administered six times in consecutive days starting a day after tumor cell inoculation measured 42 days after start of drug treatment. The series is classed as functional, organism-based. More on the design: dose 100 mg/kg. In short, it runs like this: as §1

Series [5] relates to Human alphaherpesvirus 1. Kind of series: Antiviral activity against HSV-1 infected in african green monkey Vero cells assessed as inhibition of viral replication at 100 ug/ml (reference value: 1.2 x 10^6 PFU/ml). Type of series: functional.
Series [6] concerns Human alphaherpesvirus 1. Kind of series: Antiviral activity against HSV-1 infected in african green monkey Vero cells assessed as inhibition of viral replication at 10 ug/ml (reference value: 1.2 x 10^6 PFU/ml). Type of series: functional.
In series [7] the test system is Human alphaherpesvirus 1. Kind of series: Antiviral activity against HSV-1 infected in african green monkey Vero cells assessed as inhibition of viral replication at 1 ug/ml (reference value: 1.2 x 10^6 PFU/ml). The series is classed as functional.
Series [8] concerns Lymphocyte. Kind of series: Immunopotentiation activity in human lymphocytes assessed as increase in cell proliferation at 1 to 100 ug/ml by [3H]thymidine incorporation assay in presence of mitogen phytohemagglutinin. Type of series: functional, cell-based. The method in brief:
(§2)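 Lymphocytes were cultured with compound at 1, 10 and 100 µg/mL, with or without a suboptimal concentration of the lectin mitogen phytohemagglutinin. Proliferation was read as tritiated thymidine incorporation.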

In series [9] the test system is Lymphocyte. Kind of series: Immunopotentiation activity in human lymphocytes assessed as increase in cell proliferation at 1 to 100 ug/ml by [3H]thymidine incorporation assay in absence of mitogen phytohemagglutinin. The series is classed as functional, cell-based. In short, it runs like this: as §2
(Uptake of a labelled nucleoside into DNA is a usual measure of proliferation.)

For series [10], the system named is Mus musculus. Kind of series: Antitumor activity against mouse S180J cells allografted in ip dosed CD-1 mouse assessed as tumor regression administered six times in consecutive days starting a day after tumor cell inoculation measured 42 days after start of drug treatment. Type of series: functional, organism-based. The method in brief:
as §1

Series [11] deals with Lymphocyte. Kind of series: Inhibition of phytohemagglutinin-induced human lymphocytes proliferation at 100 ug/ml by [3H]thymidine incorporation assay. Type of series: functional, cell-based. The method in brief:
as §2

Series [12] has as its system Mus musculus. Kind of series: Antitumor activity against mouse S180J cells allografted in CD-1 mouse assessed as tumor regression at 32 mg/kg, ip administered six times in consecutive days starting a day after tumor cell inoculation measured 42 days after start of drug treatment. Type of series: functional, organism-based. More on the design: dose 32 mg/kg. The method in brief: as §1

Series [13] concerns Mus musculus. Kind of series: Antitumor activity against mouse S180J cells allografted in CD-1 mouse assessed as tumor regression at 16 mg/kg, ip administered six times in consecutive days starting a day after tumor cell inoculation measured 42 days after start of drug treatment. The series is classed as functional, organism-based. The arrangement: dose 16 mg/kg. The method in brief: as §1

Series [14] concerns Mus musculus. Kind of series: Antitumor activity against mouse S180J cells allografted in CD-1 mouse assessed as tumor regression at 4 mg/kg, ip administered six times in consecutive days starting a day after tumor cell inoculation measured 42 days after start of drug treatment. Type of series: functional, organism-based. The arrangement: dose 4 mg/kg. The method in brief: as §1

The subject of series [15] is Mus musculus. Kind of series: Antitumor activity against mouse S180J cells allografted in CD-1 mouse assessed as tumor regression at 1 mg/kg, ip administered six times in consecutive days starting a day after tumor cell inoculation measured 42 days after start of drug treatment. The series is classed as functional, organism-based. The arrangement: dose 1 mg/kg. In short, it runs like this:
as §1

Series [16] relates to Mus musculus. Kind of series: Antitumor activity against AKR mouse leukemia assessed as increase in survival time at 0.2 to 20 mg/kg, ip. The series is classed as functional, organism-based. The method in brief: (§3)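 AKR leukemia-bearing mice were dosed at 0.2, 2.0 and 20 mg/kg, each given by intraperitoneal, oral or subcutaneous routes. The read-out was increase in survival time.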

For series [17], the system named is Mus musculus. Kind of series: Antitumor activity against AKR mouse leukemia assessed as increase in survival time at 0.2 to 20 mg/kg, po. Type of series: functional, organism-based. In short, it runs like this:
as §3

Series [18] relates to Mus musculus. Kind of series: Antitumor activity against AKR mouse leukemia assessed as increase in survival time at 0.2 to 20 mg/kg, sc. The series is classed as functional, organism-based. The method in brief:
as §3

Series [19] has as its system Human alphaherpesvirus 1. Kind of series: Antiviral activity against HSV-1 infected in african green monkey Vero cells assessed as inhibition of viral replication at 100 ug/ml (reference value: 2.7 x 10^5 PFU/ml). The series is classed as functional.
Series [20] relates to Human alphaherpesvirus 1. Kind of series: Antiviral activity against HSV-1 infected in african green monkey Vero cells assessed as inhibition of viral replication at 10 ug/ml (reference value: 2.7 x 10^5 PFU/ml). The series is classed as functional.
Series [21] relates to Human alphaherpesvirus 1. Kind of series: Antiviral activity against HSV-1 infected in african green monkey Vero cells assessed as inhibition of viral replication at 1 ug/ml (reference value: 2.7 x 10^5 PFU/ml). Type of series: functional.
Series [22] deals with Mus musculus. Kind of series: Antitumor activity against mouse S180J cells allografted in CD-1 mouse assessed as tumor regression at 10 to 100 mg/kg, ip administered six times in consecutive days starting day after tumor cell inoculation measured 42 days after start of drug treatment. Type of series: functional, organism-based. In short, it runs like this: as §1

Activity calls are given as the source filed them. No cut-off for these calls is given here.

For the molecule `ONc1ncnc2[nH]c(-c3cscn3)nc12`, in series [1], the T/C is 129%. In addition, the Activity result in [2] was “Non-toxic”.
On to `Nc1nc(S)c2nc(-c3cscn3)[nH]c2n1`, for which the inhibition result in series [3] and in series [4] was “inactive” in each case. In addition, the PFU/ml in series [5] was determined as 820000; in series [6], 5300000; in [7] it was 3500000. Also, the outcome in series [8] and in [9] was inactive. For the same molecule, the inhibition result in series [10] and in series [11] was “Active” each time.
On to `Clc1ncnc2[nH]c(-c3cscn3)nc12`, for which the values for the PFU/ml in series [5], in [6] and in series [7] were 2200000, 2500000 and 4000000, respectively. For the same molecule, the result in [8] and in series [9] was inactive. The inhibition result in series [11] is “Active”.
For the molecule `Oc1ncnc2[nH]c(-c3cscn3)nc12`, the outcome in series [8] and in [9] was inactive. In [11], the inhibition entry was “Active”.
As for `Sc1ncnc2[nH]c(-c3cscn3)nc12`, the inhibition entry in series [12], in [13], in series [14] and in series [15] was “inactive” in each case. Further, the result in series [16], in [17], in series [18], in series [8] and in series [9] was inactive. Moreover, the inhibition result in series [10] and in series [11] was “Active” in each case.
As for `Nc1ncnc2[nH]c(-c3cscn3)nc12`, the inhibition result in series [3] and in series [22] was “inactive” in each case. The PFU/ml in series [19] is 920000; in series [20] it was 850000; in series [21], 320000. The outcome in [8] and in series [9] was inactive. Besides, the inhibition result in [11] is “Active”.
`c1ncc2nc(-c3cscn3)[nH]c2n1`: the outcome in series [8] and in series [9] was inactive. Also, the inhibition result in [22] was “inactive”. The inhibition result in [11] is “Active”.
